Values joined by “and” are separate entries in the source; they are usually repeats but may differ in a detail not shown here. Identical values can stand only once. “Also recorded” adds a separate entry of the source. Blank lines part the entries; values can stand above or below the compound they belong to.
How the values were obtained:
UGT1A3 = UGT1A3 (Homo sapiens, UniProt P35503); test: UGT inhibition in suspension human hepatocytes; type: cell-based; settings: read-out: Ki,u HHEPs; UGT1A3, CDCA 2 μM, unbound
Sequence of UGT1A3 (P35503 29-534): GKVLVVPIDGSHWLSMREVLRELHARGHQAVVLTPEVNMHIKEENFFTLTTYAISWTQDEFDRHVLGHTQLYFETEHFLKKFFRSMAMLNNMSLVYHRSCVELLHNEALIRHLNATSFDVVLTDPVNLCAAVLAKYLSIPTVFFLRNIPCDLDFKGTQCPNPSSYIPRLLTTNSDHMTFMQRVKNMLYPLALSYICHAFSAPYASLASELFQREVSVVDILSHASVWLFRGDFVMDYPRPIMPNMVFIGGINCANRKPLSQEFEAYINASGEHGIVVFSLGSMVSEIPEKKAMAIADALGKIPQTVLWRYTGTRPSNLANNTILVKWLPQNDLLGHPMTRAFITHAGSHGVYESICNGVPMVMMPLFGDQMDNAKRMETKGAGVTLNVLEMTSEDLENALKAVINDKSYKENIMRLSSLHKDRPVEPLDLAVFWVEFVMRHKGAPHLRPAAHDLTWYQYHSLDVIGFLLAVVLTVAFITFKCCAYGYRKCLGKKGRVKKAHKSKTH

recombinant SULT1A3 = test: Recombinant SULT inhibition by ABT, SULT1A3; type: biochemical; settings: 1 mM ABT, raloxifene probe substrate, data not shown
UGT2B7 = UGT2B7 (Homo sapiens, UniProt P16662); test: UGT inhibition in suspension human hepatocytes; type: cell-based; settings: read-out: Ki,u HHEPs; UGT2B7, Zidovudine 100 μM, unbound
Sequence of UGT2B7 (P16662 24-529): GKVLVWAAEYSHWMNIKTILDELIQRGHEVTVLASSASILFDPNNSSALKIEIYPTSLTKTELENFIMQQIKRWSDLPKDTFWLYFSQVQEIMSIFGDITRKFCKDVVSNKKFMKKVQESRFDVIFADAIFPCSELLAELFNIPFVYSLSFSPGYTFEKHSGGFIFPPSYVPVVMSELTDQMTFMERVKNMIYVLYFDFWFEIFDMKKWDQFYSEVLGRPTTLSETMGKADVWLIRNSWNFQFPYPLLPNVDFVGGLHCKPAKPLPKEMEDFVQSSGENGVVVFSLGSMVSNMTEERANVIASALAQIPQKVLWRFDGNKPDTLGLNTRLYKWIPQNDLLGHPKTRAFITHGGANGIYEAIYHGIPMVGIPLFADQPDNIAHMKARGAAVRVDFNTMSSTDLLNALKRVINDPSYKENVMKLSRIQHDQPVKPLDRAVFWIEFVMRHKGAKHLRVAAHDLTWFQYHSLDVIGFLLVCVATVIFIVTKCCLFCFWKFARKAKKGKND

recombinant SULT1B1 = test: Recombinant SULT inhibition by ABT, SULT1B1; type: biochemical; settings: 1 mM ABT, raloxifene probe substrate, data not shown
UGT1A9 = UGT1A9 (Homo sapiens, UniProt O60656); test: UGT inhibition in suspension human hepatocytes; type: cell-based; settings: read-out: Ki,u HHEPs; UGT1A9, Propofol 10 μM, unbound
Sequence of UGT1A9 (O60656 26-530): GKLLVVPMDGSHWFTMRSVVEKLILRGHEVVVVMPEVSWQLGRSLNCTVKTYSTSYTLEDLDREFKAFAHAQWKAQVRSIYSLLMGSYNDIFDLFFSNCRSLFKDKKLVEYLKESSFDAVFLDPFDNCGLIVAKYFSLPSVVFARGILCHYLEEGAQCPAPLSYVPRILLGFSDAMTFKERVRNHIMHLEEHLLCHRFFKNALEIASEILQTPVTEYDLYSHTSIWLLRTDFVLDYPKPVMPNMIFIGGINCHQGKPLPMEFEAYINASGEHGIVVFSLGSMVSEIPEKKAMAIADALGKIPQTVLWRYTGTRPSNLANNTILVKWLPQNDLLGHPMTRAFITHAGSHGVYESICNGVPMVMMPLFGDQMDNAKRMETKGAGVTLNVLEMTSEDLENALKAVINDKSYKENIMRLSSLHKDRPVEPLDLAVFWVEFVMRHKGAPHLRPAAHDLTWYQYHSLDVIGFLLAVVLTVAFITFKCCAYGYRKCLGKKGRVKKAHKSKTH

recombinant SULT1C4 = test: Recombinant SULT inhibition by ABT, SULT1C4; type: biochemical; settings: 1 mM ABT, raloxifene probe substrate, data not shown
UGT2B15 = UGT2B15 (Homo sapiens, UniProt P54855); test: UGT inhibition in suspension human hepatocytes; type: cell-based; settings: read-out: Ki,u HHEPs; UGT2B15, Oxazepam 10 μM, unbound
Sequence of UGT2B15 (P54855 24-530): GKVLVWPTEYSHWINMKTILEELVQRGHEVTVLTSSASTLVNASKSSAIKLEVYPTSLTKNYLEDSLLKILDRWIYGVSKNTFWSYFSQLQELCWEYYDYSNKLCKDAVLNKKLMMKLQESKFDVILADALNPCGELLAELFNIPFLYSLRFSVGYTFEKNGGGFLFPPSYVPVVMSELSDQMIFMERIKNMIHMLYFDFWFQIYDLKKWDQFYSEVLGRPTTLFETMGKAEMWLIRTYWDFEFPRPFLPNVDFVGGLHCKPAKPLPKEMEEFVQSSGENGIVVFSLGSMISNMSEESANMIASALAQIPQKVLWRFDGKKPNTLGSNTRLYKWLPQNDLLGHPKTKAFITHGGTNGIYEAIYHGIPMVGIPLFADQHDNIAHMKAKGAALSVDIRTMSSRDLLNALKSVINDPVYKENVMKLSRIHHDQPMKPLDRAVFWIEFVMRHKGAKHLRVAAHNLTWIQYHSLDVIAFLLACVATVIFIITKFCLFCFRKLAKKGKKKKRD

UGT1A1 = UGT1A1 (Homo sapiens, UniProt P22309); test: UGT inhibition in suspension human hepatocytes; type: cell-based; settings: UGT1A1, β‐Estradiol 3 μM, unbound
Sequence of UGT1A1 (P22309 26-533): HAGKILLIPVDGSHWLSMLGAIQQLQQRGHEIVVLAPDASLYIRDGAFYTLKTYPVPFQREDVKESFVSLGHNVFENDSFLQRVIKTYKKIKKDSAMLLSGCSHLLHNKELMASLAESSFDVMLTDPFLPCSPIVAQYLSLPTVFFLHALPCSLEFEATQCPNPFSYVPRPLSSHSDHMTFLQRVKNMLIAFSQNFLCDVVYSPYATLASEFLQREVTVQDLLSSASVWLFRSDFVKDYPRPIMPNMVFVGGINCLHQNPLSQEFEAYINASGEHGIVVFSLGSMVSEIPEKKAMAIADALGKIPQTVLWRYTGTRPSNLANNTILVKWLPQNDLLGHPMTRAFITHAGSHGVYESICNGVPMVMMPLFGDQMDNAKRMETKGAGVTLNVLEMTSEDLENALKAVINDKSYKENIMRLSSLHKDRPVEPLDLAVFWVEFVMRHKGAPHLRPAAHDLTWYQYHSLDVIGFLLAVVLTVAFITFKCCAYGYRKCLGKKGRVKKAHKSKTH

recombinant SULT1A1 = test: Recombinant SULT inhibition by ABT, SULT1A1; type: biochemical; settings: 1 mM ABT, raloxifene probe substrate, data not shown
recombinant SULT1E1 = test: Recombinant SULT inhibition by ABT, SULT1E1; type: biochemical; settings: 1 mM ABT, raloxifene probe substrate, data not shown
recombinant SULT2B1 = test: Recombinant SULT inhibition by ABT, SULT2B1; type: biochemical; settings: 1 mM ABT, raloxifene probe substrate, data not shown
recombinant SULT1C2 = test: Recombinant SULT inhibition by ABT, SULT1C2; type: biochemical; settings: 1 mM ABT, raloxifene probe substrate, data not shown
UGT1A6 = UGT1A6 (Homo sapiens, UniProt P19224); test: UGT inhibition in suspension human hepatocytes; type: cell-based; settings: UGT1A6, Serotonin 1715 μM, unbound
Sequence of UGT1A6 (P19224 27-532): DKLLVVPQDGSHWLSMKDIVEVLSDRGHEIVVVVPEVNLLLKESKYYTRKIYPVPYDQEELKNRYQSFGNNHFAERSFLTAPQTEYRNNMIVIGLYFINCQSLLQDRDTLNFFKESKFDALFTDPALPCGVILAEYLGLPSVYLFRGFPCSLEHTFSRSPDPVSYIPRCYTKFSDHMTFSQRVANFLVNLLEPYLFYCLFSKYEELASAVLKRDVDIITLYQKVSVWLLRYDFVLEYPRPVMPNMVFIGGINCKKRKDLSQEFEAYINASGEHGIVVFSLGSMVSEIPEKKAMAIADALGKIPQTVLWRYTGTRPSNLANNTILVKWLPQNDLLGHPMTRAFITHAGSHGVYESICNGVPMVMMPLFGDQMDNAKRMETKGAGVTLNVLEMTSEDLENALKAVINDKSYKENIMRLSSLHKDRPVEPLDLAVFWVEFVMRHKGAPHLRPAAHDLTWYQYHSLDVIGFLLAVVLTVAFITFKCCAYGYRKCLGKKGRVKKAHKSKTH

UGT1A4 = UGT1A4 (Homo sapiens, UniProt P22310); test: UGT inhibition in suspension human hepatocytes; type: cell-based; settings: read-out: Ki,u HHEPs; UGT1A4, TFP 1 μM, unbound
Sequence of UGT1A4 (P22310 29-534): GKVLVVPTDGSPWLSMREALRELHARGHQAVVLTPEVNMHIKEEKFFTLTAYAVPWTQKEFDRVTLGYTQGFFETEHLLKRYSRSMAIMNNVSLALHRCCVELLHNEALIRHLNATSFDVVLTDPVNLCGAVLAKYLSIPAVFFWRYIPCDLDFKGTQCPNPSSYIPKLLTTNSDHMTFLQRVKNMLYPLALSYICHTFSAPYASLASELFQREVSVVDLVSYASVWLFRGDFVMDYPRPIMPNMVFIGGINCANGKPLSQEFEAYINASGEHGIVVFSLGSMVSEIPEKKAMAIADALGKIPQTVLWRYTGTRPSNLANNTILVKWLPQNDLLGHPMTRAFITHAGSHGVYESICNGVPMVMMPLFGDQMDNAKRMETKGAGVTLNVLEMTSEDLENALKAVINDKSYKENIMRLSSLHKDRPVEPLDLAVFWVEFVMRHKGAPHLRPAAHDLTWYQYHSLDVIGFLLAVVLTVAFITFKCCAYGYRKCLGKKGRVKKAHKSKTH

SULT2A1 [1] = molecular target: T1, SULT2A1 (Homo sapiens, UniProt Q06520); test: Recombinant SULT inhibition by ABT, SULT2A1; type: biochemical; settings: 1 mM ABT, raloxifene probe substrate, data not shown
T1 sequence (Q06520 1-285): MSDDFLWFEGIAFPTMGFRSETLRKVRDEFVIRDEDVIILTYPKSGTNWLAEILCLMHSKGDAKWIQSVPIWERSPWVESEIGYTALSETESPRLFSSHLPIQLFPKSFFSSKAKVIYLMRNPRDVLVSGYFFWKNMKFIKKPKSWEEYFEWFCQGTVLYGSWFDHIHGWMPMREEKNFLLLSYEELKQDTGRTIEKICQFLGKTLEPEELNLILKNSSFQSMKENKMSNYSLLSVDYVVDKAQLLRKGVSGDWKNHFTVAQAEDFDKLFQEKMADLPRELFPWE

[2] = test system: palbociclib metabolic pathways in co‐culture human hepatocyte models; type: in vitro ADME
SULT2A1 [3] = molecular target: T1, SULT2A1; test: ARV-471 inhibition of SULT2A1 in Hμrel; type: cell-based; settings: Hμrel IC50 (DHEAS formation, SULT2A1), Hμrel model
Summary of the method: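 Hμrel co-culture of mixed-gender, five-donor pooled hepatocytes, acclimated 24 h at 37°C, 5% CO₂, exposed to varying test compound concentrations. […] DHEAS formation was measured and IC50 derived. Mean of three.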

CYP3A = CYP3A activity in Hμrel with ARV-471; type: cell-based, human
[4] = ref https://endpts.com/arvinas‐reports‐delay‐for‐pfizer‐partnered‐protein‐degradation‐program/, cited from earlier work
SULT2A1 [5] = molecular target: T1, SULT2A1; test: ARV-471 inhibition of recombinant SULT2A1; type: biochemical; settings: rSULT2A1 IC50 (DHEAS formation)
Summary of the method: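 Recombinant human SULT2A1 incubated with varying test compound concentrations. Read-out was formation of DHEAS, with IC50 derived from the concentration response. Mean of three.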

palbociclib sulfation = test: Formation of palbociclib sulfate in Hμrel with ARV-471; type: cell-based, human
[6] = test system: palbociclib intrinsic clearance in Hμrel co‐culture hepatocytes; test: Impact of ARV-471 on intrinsic clearance of palbociclib in Hμrel; type: in vitro ADME, human; settings: at ~3 μM ARV‐471
[7] = test system: CYP3A4 mRNA (marker of PXR); test: mRNA induction in sandwich cultured hepatocytes; type: cell-based, human; settings: RIS qualified donor HH1103, sandwich cultured hepatocytes, 48 h
[8] = Preliminary reaction phenotyping of palbociclib in hepatocytes; type: in vitro ADME; settings: novel approach (manuscript under preparation)
[9] = test system: CYP2B6 mRNA (marker of CAR); test: mRNA induction in sandwich cultured hepatocytes; type: cell-based, human; settings: RIS qualified donor HH1103, sandwich cultured hepatocytes, 48 h
[10] = Hμrel, 1'hydroxylation of midazolam

SMILES: Nn1nnc2ccccc21 [ABT, Aminobenzotriazole]
Ki (UGT1A3): 6.03 mM
inhibition of SULT1A3 (recombinant SULT1A3): No significant inhibition
Ki (UGT2B7): 5.45 mM
inhibition of SULT1B1 (recombinant SULT1B1): No significant inhibition
Ki (UGT1A9): 4.58 mM
inhibition of SULT1C4 (recombinant SULT1C4): No significant inhibition
Ki (UGT2B15): > 20 mM
Ki,u HHEPs (UGT1A1): No inhibition
inhibition of SULT1A1 (recombinant SULT1A1): No significant inhibition
inhibition of SULT1E1 (recombinant SULT1E1): No significant inhibition
inhibition of SULT2B1 (recombinant SULT2B1): No significant inhibition
inhibition of SULT1C2 (recombinant SULT1C2): No significant inhibition
Ki,u HHEPs (UGT1A6): No inhibition
Ki (UGT1A4): 2.52 mM
inhibition of SULT2A1 (SULT2A1 [1]): No significant inhibition

SMILES: O=C1CC[C@H](N2Cc3cc(N4CCN(CC5CCN(c6ccc([C@@H]7c8ccc(O)cc8CC[C@@H]7c7ccccc7)cc6)CC5)CC4)ccc3C2=O)C(=O)N1 [ARV-471]
glucuronide metabolism of palbociclib ([2]; Hμrel and TruVivo, 5 μM palbociclib, 20 μM ARV‐471): completely inhibited
inhibition of metabolic clearance accounted for by glucuronide metabolism ([2]; based on MS ionization and summed metabolite area ratios, 20 μM ARV‐471): up to 50%
IC50 (SULT2A1 [3]): > 0.035 mM
direct inhibition of CYP3A activity (CYP3A; [10]): no direct inhibition; also recorded: no direct or time‐dependent inhibition
time‐dependent inhibition of CYP3A (CYP3A; [10]): no direct or time‐dependent inhibition
Emax, increase in midazolam activity (CYP3A induction) (CYP3A; Hμrel, concentration and time‐dependent increase): 3.8 fold
EC50 (CYP3A; human, Hμrel co-culture hepatocytes, probe midazolam (1'-hydroxylation)): 0.00025 mM
increase in palbociclib exposure (area under the curve) ([4]; co‐administration of palbociclib with ARV‐471, phase Ib): ~ 50% and 50%
adverse event with increased palbociclib exposure ([4]; palbociclib with ARV‐471, phase Ib): grade 3/4 neutropenia
IC50 (SULT2A1 [5]): > 0.035 mM
effect on palbociclib sulfation over the time course (palbociclib sulfation): apparent activation
increase in palbociclib exposure recapitulated from Clint inhibition [6]: 50%

More lines, now with the values ahead:

CYP3A4 induction Emax [7]: 2 fold
SMILES: CC(=O)N1CCN(c2ccc(OCC3COC(Cn4ccnc4)(c4ccc(Cl)cc4Cl)O3)cc2)CC1 (stereo not shown) [ketoconazole]

Clint at 5 μM compared with 0.045 μM ([2]; co-culture hepatocytes, suggesting saturation of metabolic clearance): reduced
share of palbociclib clearance by glucuronidation [8]: 25%–30%
SMILES: CC(=O)c1c(C)c2cnc(Nc3ccc(N4CCNCC4)cn3)nc2n(C2CCCC2)c1=O [palbociclib]

CYP2B6 induction (result in words) [9]: did not induce
SMILES: C=C[C@H]1C[N@@]2CC[C@H]1C[C@@H]2[C@@H](O)c1ccnc2ccc(OC)cc12 [quinidine]

— publication PMC10949176 (Clinical and Translational Science, 2024)
